High-throughput results: PubChem, several laboratories
tolC growth inh: growth inhibitors of E. coli tolC mutant, primary screen, strain BW25113 ΔtolC::kan, 384-well. OD615. AID 573, 2007. growth inhibition, % at 10 µM (by protocol). 65,000 compounds, 2.2% hits;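 active = growth inhibition at or above a cutoff equal to the mean over every tested compound plus 3 SD, cut at about 60% in these data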;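 also: growth measured after 20 h incubation at 37 °C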
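Material: E. coli BW25113 ΔtolC::kan, tolC deletion mutant strain. Measure: percent growth inhibition. Schedule: 37 °C, 20 h exposure. Doses: single-point testing at 10 µM. Signal: A615 absorbance measurement. Buffer or medium: kanamycin-containing LB broth (50 µg/mL).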
Phagocyt inh: inhibitors of macrophage phagocytosis, primary screen, imaging, J774A.1 cells, IgG beads. inhibition, % at 5 µM. 110,000 compounds, 0.07% hits. J774A.1 macrophage IgG-bead phagocytosis;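 active = inhibition above the mean of the plate negative controls plus 5 SD, cut at about 13% in these data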;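 also: phagocytic index as fraction of beads internalized from green versus red external bead signal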
CD11b adhes enh: enhancers of CD11b/CD18 adhesion to fibrinogen, primary screen, K562 cells, luminescence; Integrin beta-2 (Homo sapiens) + Integrin alpha-M (Homo sapiens), P05107+P11215; ATPlite luminescence; activation, % at 10 µM; 93,000 compounds, 0.07% hits; AID 1499, 2009;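 active = 10 µM primary screen giving 50% or more activity, confirmed by 40% or more on retest at that dose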
Target sequence (P05107 whole entry, looked up, other chains not shown): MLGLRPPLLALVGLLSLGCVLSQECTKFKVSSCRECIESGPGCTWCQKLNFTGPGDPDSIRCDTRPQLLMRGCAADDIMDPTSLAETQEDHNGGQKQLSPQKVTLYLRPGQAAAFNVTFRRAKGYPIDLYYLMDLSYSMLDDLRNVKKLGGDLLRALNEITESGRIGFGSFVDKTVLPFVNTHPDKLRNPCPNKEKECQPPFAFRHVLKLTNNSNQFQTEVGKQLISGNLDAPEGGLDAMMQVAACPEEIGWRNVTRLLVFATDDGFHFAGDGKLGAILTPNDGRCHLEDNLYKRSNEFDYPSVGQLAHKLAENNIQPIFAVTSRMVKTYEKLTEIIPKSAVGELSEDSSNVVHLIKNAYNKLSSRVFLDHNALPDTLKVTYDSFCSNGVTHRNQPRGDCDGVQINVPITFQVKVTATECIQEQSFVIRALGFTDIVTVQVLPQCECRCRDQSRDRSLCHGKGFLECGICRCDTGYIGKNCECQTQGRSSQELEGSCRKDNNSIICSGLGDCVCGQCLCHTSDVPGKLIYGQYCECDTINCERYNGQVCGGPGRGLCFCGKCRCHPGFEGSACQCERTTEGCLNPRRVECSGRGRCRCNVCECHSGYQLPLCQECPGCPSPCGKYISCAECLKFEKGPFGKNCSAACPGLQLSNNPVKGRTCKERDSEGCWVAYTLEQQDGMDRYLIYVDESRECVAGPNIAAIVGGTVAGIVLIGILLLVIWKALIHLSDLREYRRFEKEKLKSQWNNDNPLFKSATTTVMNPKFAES
CD11b adhes inh: inhibitors of CD11b/CD18 adhesion to fibrinogen, primary screen, K562 cells, luminescence; Integrin beta-2 (Homo sapiens) + Integrin alpha-M (Homo sapiens), P05107+P11215; ATPlite luminescence; Mn2+ added to activate the integrin; inhibition, % at 10 µM; 93,000 compounds, 0.54% hits; AID 1497, 2009;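 active = primary inhibition of 50% or more at 10 µM, then 40% or more on retest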
E coli WT exp: growth inhibitors of wild-type E. coli, primary screen, strain BW25113, expanded library, OD600 | OD600 absorbance | growth inhibition, % at 100 µM | 98,000 compounds, 0.15% hits;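 active = growth inhibition above about 50% at one test dose, limit read from the data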;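 also: growth measured after 20 h incubation at 37 °C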
Each line names hits and unclear results; the compound was inactive in the other large screens; [ ] = remark or other dose. The sample as a whole holds a higher share of hits than the screen did.

COc1ccc(NC(=O)c2cc(-c3cc(C)cc(C)c3O)n[nH]2)cc1Cl	tolC growth inh 96
CC(C)C(NC(=O)c1ccc(F)cc1)C(=O)OCC(=O)N1CC(=O)Nc2ccccc21 (centres undefined)	none (no result: tolC growth inh, CD11b adhes enh, CD11b adhes inh, E coli WT exp)
Cc1ccc2cc(C#N)c(SCc3nnc(-c4ccccc4[N+](=O)[O-])o3)nc2c1	none (no result: tolC growth inh, CD11b adhes enh, CD11b adhes inh, E coli WT exp)
Cc1cccc(NC(=O)CCNC(=O)c2ccco2)c1	none (no result: tolC growth inh, Phagocyt inh, E coli WT exp)
C#CCn1cc(/C=N/Nc2nc3ccccc3[nH]2)c2ccccc21	none (no result: tolC growth inh, E coli WT exp)
CN1CCN(Cc2cc(COCc3ccccc3)c3cccnc3c2O)CC1	none
CSc1oc(-c2ccccc2)nc1S(=O)(=O)c1ccc(C)cc1	none
Cn1c(SCC(=O)N2c3ccccc3Sc3ccc(Cl)cc32)nnc1-c1ccco1	tolC growth inh 65 (no result: Phagocyt inh, CD11b adhes enh, CD11b adhes inh)
CCc1c(C(=O)Nc2ncn(Cc3cccc(C)c3)n2)csc1C	tolC growth inh 62.4 (no result: Phagocyt inh, CD11b adhes enh, CD11b adhes inh)
CCN(C(=O)c1ccc(C(C)(C)C)cc1)c1nnc(Cn2nnc3ccccc32)s1	tolC growth inh 62, CD11b adhes inh 99
CC1(C)CC2CC(C)(CN2C(=O)c2cc(-c3ccccc3O)on2)C1 (centres undefined)	tolC growth inh 95
Cc1cccc(NC(=O)CSc2nnc(-c3cc(C)n(-c4ccccc4)c3C)o2)c1C	tolC growth inh 62.7 (no result: Phagocyt inh, CD11b adhes enh, CD11b adhes inh)
Cc1ccc(C(=O)c2no[n+]([O-])c2C(=O)c2ccc(C)cc2)cc1	none (no result: tolC growth inh, CD11b adhes enh, CD11b adhes inh, E coli WT exp)
CCCCOc1ccc(S(=O)(=O)Nc2cc(OC)ccc2OC)cc1	tolC growth inh 70.2
CN1/C(=C/C(=O)c2cccs2)Sc2ccccc21	none (no result: tolC growth inh)
Cc1ccc(C(=O)N/N=C(/CC(=O)c2cccs2)C(F)(F)F)cc1	CD11b adhes inh 97.6 (no result: tolC growth inh, E coli WT exp)
CC(=O)c1c(N2CCCCC2)nc(=S)n(Cc2ccccc2)c1C	CD11b adhes inh 52 (no result: Phagocyt inh)
Clc1ccc(Cn2ncc3c(N4CCCC4)ncnc32)cc1	none
Cc1ccc(NC(=O)c2ccccc2N(C)S(=O)(=O)c2ccccc2)c(C)c1	none (no result: tolC growth inh, CD11b adhes enh, CD11b adhes inh, E coli WT exp)
CC(/C=N/NC(=O)c1cc(-c2cccnc2)nc2c1c(C)nn2-c1ccccc1)=C\c1ccccc1	none (no result: tolC growth inh, E coli WT exp)
CCSc1oc(-c2ccccc2)nc1S(=O)(=O)c1ccccc1	tolC growth inh 68.6
COc1ccc(C2=[N+](C)CCn3cccc32)c(OC)c1	none (no result: tolC growth inh, CD11b adhes enh, CD11b adhes inh, E coli WT exp)
O=C(Nc1nnc(-c2ccccc2)o1)c1nc2ccccc2s1	tolC growth inh 73 (no result: Phagocyt inh, CD11b adhes enh, CD11b adhes inh, E coli WT exp)
Cn1c(=O)c(C(=S)NC(=O)C2CC2)c(N)n(Cc2ccccc2)c1=O	tolC growth inh 86
CCCCCC(=O)N/N=C/c1ccc([N+](=O)[O-])o1	E coli WT exp 60 (no result: tolC growth inh, Phagocyt inh, CD11b adhes enh, CD11b adhes inh)
COc1ccccc1-c1cc(C(=O)NC(C)c2ccccc2)no1 (centres undefined)	tolC growth inh 71.8
O=C(O)CCCC(=O)N1CCc2cc(S(=O)(=O)N3CCc4ccccc43)ccc21	tolC growth inh 75
COc1ccc(-c2nnc(SCc3cc(C)cc(C)c3)o2)cc1	tolC growth inh 69
Cc1ccc(NC(=O)/C(=C/c2cccs2)NC(=O)c2ccco2)c(C)c1	none (no result: tolC growth inh, E coli WT exp)
CCOC(=O)C(C)(C)Sc1nc2c(cnn2-c2ccc(Cl)cc2)c(=O)[nH]1	Phagocyt inh 163[fluoresces]
COc1ccc(-c2nnc(SCC(=O)c3ccc(C)o3)o2)cc1	none (no result: Phagocyt inh, CD11b adhes enh, CD11b adhes inh, E coli WT exp)
COc1cc(/C=N/NC(=O)CN(Cc2ccco2)S(=O)(=O)c2ccccc2)ccc1O	none (no result: tolC growth inh, CD11b adhes enh, CD11b adhes inh, E coli WT exp)
CCC(=O)OCC(=O)c1c(N)n(Cc2ccccc2)c(=O)n(C)c1=O	none (no result: Phagocyt inh, CD11b adhes enh, CD11b adhes inh)
CCOC(=O)C1(Nc2nccs2)Sc2ccccc2NC1=O (centres undefined)	none
N#CC(c1ccccc1)c1ccc(C(=O)c2ccc(F)cc2)cc1 (centres undefined)	CD11b adhes inh 87 (no result: tolC growth inh)
COc1cccc(/C=N/NC(=O)c2ccc([N+](=O)[O-])cc2Cl)c1O	none (no result: tolC growth inh, CD11b adhes enh, CD11b adhes inh, E coli WT exp)
CCn1c(C)nc2cc(-c3nc4n(n3)Cc3ccccc3-4)ccc21	CD11b adhes inh 98.4
Cc1ccc2cc3cc(C(=O)N(C)C4CCCCC4)oc3nc2c1	none (no result: Phagocyt inh, CD11b adhes enh, CD11b adhes inh, E coli WT exp)
CCOC(=O)C1CCCN(c2ncnc3c2cnn3-c2ccc(Cl)cc2)C1 (centres undefined)	tolC growth inh 73.1
Cc1ccc(C(=O)Cn2nnc3ccccc32)cc1	none (no result: tolC growth inh, Phagocyt inh, CD11b adhes enh, CD11b adhes inh)
Cc1ccc(O)c(-c2cc3ccccc3[nH]2)c1	tolC growth inh 100 (no result: CD11b adhes enh, CD11b adhes inh)
Cc1c(-c2ccccc2)nc2ccccc2c1C(=O)NCc1cccs1	none (no result: tolC growth inh, E coli WT exp)
CCSc1oc(-c2ccco2)nc1S(=O)(=O)c1ccccc1	none (no result: Phagocyt inh, CD11b adhes enh, CD11b adhes inh)
COc1cccc(C(=O)CN(C(=O)c2ccc(Cl)c(Cl)c2)N2C(=O)C3CCCCC3C2=O)c1 (centres undefined)	none (no result: tolC growth inh)
CCOC(=O)c1cnn(-c2nc3sc4c(c3c(=O)[nH]2)CCCC4)c1N	tolC growth inh 94 (no result: E coli WT exp)
